Columns and labels:
[1] = biological target: T1, SUMO-activating enzyme 1/2 (SAE 1/2, SUMO E1) (Homo sapiens, UniProt Q9UBT2); test: E1-SUMO-1 thioester formation gel assay with fluorescent SUMO-1; type: biochemical
T1 sequence (Q9UBT2 1-640): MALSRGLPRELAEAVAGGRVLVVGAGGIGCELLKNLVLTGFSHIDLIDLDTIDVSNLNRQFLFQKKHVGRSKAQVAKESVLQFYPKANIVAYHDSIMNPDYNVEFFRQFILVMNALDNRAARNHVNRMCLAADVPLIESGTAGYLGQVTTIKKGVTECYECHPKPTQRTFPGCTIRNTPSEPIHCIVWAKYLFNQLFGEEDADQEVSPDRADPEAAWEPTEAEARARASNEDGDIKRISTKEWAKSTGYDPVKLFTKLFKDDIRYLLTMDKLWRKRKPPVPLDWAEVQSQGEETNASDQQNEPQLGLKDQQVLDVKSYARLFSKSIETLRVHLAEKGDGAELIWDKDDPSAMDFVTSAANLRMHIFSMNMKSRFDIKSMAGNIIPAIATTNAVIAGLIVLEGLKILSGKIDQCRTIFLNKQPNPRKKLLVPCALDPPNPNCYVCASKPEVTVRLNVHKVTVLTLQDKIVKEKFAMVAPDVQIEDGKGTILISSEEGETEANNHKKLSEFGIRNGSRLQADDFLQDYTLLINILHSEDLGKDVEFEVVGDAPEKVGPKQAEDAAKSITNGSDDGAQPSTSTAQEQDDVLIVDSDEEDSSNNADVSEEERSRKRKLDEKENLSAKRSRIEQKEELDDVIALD
T1 sequence (Q9UBE0 1-346 partner): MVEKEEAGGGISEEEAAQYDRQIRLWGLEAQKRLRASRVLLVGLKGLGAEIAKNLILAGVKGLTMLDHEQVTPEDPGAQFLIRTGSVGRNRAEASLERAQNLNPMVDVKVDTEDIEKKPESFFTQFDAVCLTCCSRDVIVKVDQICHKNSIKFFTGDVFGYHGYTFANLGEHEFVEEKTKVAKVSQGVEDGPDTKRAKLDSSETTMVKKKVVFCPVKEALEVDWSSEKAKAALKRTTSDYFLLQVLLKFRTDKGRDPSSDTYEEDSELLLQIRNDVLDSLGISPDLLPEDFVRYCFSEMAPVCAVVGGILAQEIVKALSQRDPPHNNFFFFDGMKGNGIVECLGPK

UBC9 (SUMO E2 enzyme) = UBC9 (SUMO E2 enzyme) (Homo sapiens, UniProt P63279); test: reconstituted sumoylation cascade, electrophoretic mobility shift IC50; type: biochemical
Summary of the method: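 Reconstituted cascade in 50 mM Tris pH 9.0 with 5 mM MgCl2 and 1 mM DTT. Contains SUMO E1 0.1 µM, His-tagged SUMO-1 1.4 µM, UBC9 0.25 µM and a 5-FAM-labelled peptide substrate at 1.0 µM. Started with ATP (final 2 mM), run with test compound at varying concentrations for 90 min at room temperature, then EDTA-quenched. Conversion read by microfluidic mobility shift. IC50 from the mean of three replicates.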

Chain of UBC9 (SUMO E2 enzyme) (P63279 2-158): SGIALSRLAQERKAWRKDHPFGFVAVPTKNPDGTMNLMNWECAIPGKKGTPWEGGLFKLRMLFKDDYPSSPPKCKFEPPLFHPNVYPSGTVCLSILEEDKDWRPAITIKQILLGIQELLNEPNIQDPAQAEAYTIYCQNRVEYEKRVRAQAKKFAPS
Chain of UBC9 (SUMO E2 enzyme) (P63165 2-97 partner): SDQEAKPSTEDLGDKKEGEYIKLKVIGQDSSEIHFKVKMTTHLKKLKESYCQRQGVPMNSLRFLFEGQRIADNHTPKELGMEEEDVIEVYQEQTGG

IC50 (UBC9 (SUMO E2 enzyme)) [µM]	Compound	IC50 [1] [µM]
–	CCCCCC/C=C\CCCCCCCc1cccc(O)c1C(=O)O [ginkgolic acid]	9.1
6 ± 1.3	O=c1cc(-c2ccc(O)c(O)c2O)oc2ccccc12 [2-D08, 2’,3’,4’-trihydroxyflavone]	–

From article PMC3711074 (Chemistry & biology, 2013)
